Assay outcomes from PubChem.
RanGTP-Impb inh: inhibitors of RanGTP-importin-beta interaction, primary screen, biochemical, FRET, CFP-Ran, YFP-importin-beta, homogeneous; cell-free CFP-Ran/YFP-importin-beta FRET ratio; inhibition, % (concentration not given with the values); actives 1.1% (n = 300,000);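 active = more than half of the replicate wells show a fall in the fluorescence ratio signal beyond about 16%, limit read from the data, passing the limit was not always enough; inconclusive = exactly half of the replicate wells pass the set limit; inactive = fewer than half of replicates pass the limit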;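 note: 0% = DMSO wells and 100% = Ran loaded with GDP instead of GTP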
Runt-CBFb FRET: inhibitors of human RUNX1 Runt domain binding to CBFb; actives 0.46% (n = 220,000); Cerulean-Runt/Venus-CBFb FRET ratio 530/480, 1 h; inhibition, % at 20 µM; Q01196+Q13951;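 active = inhibition over about 50% at 20 µM in the single-dose screen, limit read from the data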;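 note: 0% = DMSO wells and 100% = excess unlabeled CBFb competitor control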
Target sequence (Q01196 whole entry, looked up, the tested form may be a part): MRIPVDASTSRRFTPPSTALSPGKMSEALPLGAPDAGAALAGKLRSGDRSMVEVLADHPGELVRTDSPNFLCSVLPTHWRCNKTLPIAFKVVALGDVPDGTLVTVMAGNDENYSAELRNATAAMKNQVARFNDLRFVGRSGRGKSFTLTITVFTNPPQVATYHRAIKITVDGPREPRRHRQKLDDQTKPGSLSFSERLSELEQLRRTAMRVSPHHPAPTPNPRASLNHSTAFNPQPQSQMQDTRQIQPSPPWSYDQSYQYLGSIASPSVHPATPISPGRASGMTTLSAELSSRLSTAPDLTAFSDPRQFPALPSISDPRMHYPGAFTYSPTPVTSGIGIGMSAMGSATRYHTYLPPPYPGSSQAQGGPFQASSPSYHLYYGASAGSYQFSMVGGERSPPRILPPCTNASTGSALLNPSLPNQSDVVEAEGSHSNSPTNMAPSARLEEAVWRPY
Target sequence (Q13951 whole entry, looked up, the tested form may be a part): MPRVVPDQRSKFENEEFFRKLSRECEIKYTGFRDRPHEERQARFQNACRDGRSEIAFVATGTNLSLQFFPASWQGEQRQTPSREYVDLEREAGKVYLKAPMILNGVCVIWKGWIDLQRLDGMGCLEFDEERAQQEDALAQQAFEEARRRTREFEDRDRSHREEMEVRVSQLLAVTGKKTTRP
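test system = Cerulean-tagged RUNX1 Runt domain (FRET donor) fusion protein | reagent = Venus-CBFb binding partner, 100 nM | incubation = protein complex preformed 1 h, compound exposure 1 h, room temperature, dark | detection = FRET fluorescence | read-out basis = loss of energy transfer signal | controls = 5 µM unlabeled CBFb as full-inhibition high control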
CaV13 FRET inh: Disruptors of the CACNA1D IQ motif to Ca2+-dependent inactivation inhibitor domain association, primary screening, Förster resonance energy transfer in intact living … | actives 0.098% (n = 340,000) | inhibition, % at 12.3 µM | HEK cells, CFP/YFP FRET ICDI-IQ, plate reader, 10 min; percent FRET-ratio fall versus neutral wells;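 active = mean replicate inhibition of at least 30% and at least 1% of replicates passing that level; inconclusive = only one of the two criteria is met; inactive = neither criterion is met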;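 note: 0% = median of the neutral control wells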
Runt-SMMHC FRET: Runt domain-CBFb-SMMHC interaction inhibition. Q01196+Q13951. Cerulean-Runt/Venus-CBFb-SMMHC FRET ratio 530/480, 1 h. inhibition, % at 20 µM. actives 0.74% (n = 220,000). AID 1434;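 active = mean inhibition across duplicate retests at 20 µM reaching about 50%, limit read from the data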;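 note: 0% = DMSO wells and 100% = wells with excess untagged CBFb-SMMHC; inhibitors lower the FRET ratio by blocking Runt binding to CBFb-SMMHC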
Hck Nef HTS: inhibitors of human Hck kinase activated by Nef | Recombinant Hck-YEEI plus Nef, Z-Lyte FRET kinase assay | AID 463187 | P08631 | actives 0.68% (n = 220,000) | inhibition, % at 20 µM;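 active = Hck-Nef kinase inhibition above about 50%, limit read from the data; inactive = inhibition below that limit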;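 note: 0% = DMSO with Hck plus Nef and 100% = Hck alone without Nef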
An asterisk follows results filed as active; u = inconclusive; x = not tested or not shown. The list is not random: actives were taken first. Their share in the collection is about 1.5%.

SMILES	RanGTP-Impb inh	Runt-CBFb FRET	CaV13 FRET inh	Runt-SMMHC FRET	Hck Nef HTS
CCCCn1c(N)c(N(CC)C(=O)CSCC(=O)Nc2ccc(OC)cc2)c(=O)[nH]c1=O	-3.4	x	-2.7	x	x
CCOC(=O)C(=O)Cc1nc2ccccc2s1	51.8*	0.8	-4.5	-0.7	4.6
O=C(CCS(=O)(=O)c1ccccc1)N1CCN(c2ccccc2)CC1	-2.1	x	x	x	x
COc1ccc(S(=O)(=O)N2CCC(C(=O)N[C@@H](C)C(=O)NCc3ccccc3OC)CC2)cc1	-2.3	x	-7.1	x	x
CCOC(=O)c1nc2nc(-c3cccs3)cc(C(F)(F)F)n2n1	-1.1	4.2	-4.1	17.7	9.0
Cc1cc(=O)oc2c(CN(CC(C)C)CC(C)C)c(O)ccc12	0.1	42.5	-4.6	76.6*	63.3*
CC(C)(C)OC(=O)N1CCCN(C(c2ccnc3ccccc23)c2nnnn2-c2ccc3c(c2)OCCO3)CC1 (centres undefined)	x	x	-5.6	x	x
COC(=O)C1=CN(CC2CCCO2)C=C(C(=O)OC)C1c1cc(OC)c(OC)c(OC)c1 (centres undefined)	3.3	36.6	-4.5	92.7*	45.4
CCNC(=S)N1CCN(C(=O)C(Cc2ccccc2)NC(C)=O)CC1 (centres undefined)	x	x	4.9	-1.2	-24.5
Cc1cccn2c(=O)c(/C=C(\C#N)C(=O)NCc3ccco3)c(N3CCC(C(N)=O)CC3)nc12	3.2	71.3*	23.5	x	4.6
CCOc1ccc(S(=O)(=O)Nc2cccc(C(=O)N(C)CC(=O)Nc3cccc(OC)c3)c2)cc1	4.4	x	-5.4	x	x
Cc1noc(C)c1COc1ccccc1C(=O)N(C)CC(=O)Nc1ccc(F)cc1	5.1	x	-4.3	x	x
Cc1ccc(-c2cc(-c3ccc(C)o3)nc(N)c2C#N)cc1	8.5	34.0	-5.5	34.7	14.0
N=c1c(S(=O)(=O)c2ccccc2)cc2c(=O)n3ccccc3nc2n1Cc1ccco1	85.1*	12.5	x	x	22.2
CCN(CC(=O)Nc1ccccc1OC)C(=O)c1ccc(N(C)S(=O)(=O)c2ccc(C)cc2)cc1	0.4	x	-5.3	x	x
CCN1CCN(Cc2ccc(NC(=O)c3cc(NC(=O)c4ccno4)cc(OC)c3)cc2C(F)(F)F)CC1	4.3	0.0	-4.2	-0.6	24.6
O=C(Nc1nc2c(s1)CN(Cc1ccccc1)CC2)c1c(F)cccc1F	-1.1	49.9	-4.5	98.0*	18.7
CC(C(=O)O)N1C(=O)C2C3CC(C2C1=O)C1C(c2ccccc2)c2sc(=O)[nH]c2SC31 (centres undefined)	73.8*	18.0	-16.3	11.8	-0.1
O=C(CSc1nc2ncc(Cl)cc2[nH]1)NCC(=O)Nc1ccc(F)c(F)c1F	7.3	-0.7	-14.7	-0.9	61.2*
CCCCn1nc(NC(=O)CC(C)C)c2cc3cc(OC)ccc3nc21	83.6*	x	4.1	x	x
CC(C)(C)C(=O)Nc1nc2c(s1)CN(Cc1ccccc1)CC2	99.4*	77.2*	u	91.7*	13.6
O=C(NN1CCOCC1)c1ccc(F)cc1	1.9	x	-2.0	x	x
O=c1[nH]ncc(N/N=C/c2ccccc2)c1Cl	-2.1	1.6	-8.6	4.3	-1.9
O=C(Nc1ccc(Cl)cc1)Nc1ccc(Br)cn1	0.2	x	-19.3	x	x
Cc1cccc(NC(=O)CN2C(=O)N/C(=C\c3ccc(-c4cccc(C(=O)O)c4)o3)C2=O)c1	25.6*	85.3*	-1.2	80.2*	80.1*
SMILES	RanGTP-Impb inh	Runt-CBFb FRET	CaV13 FRET inh	Runt-SMMHC FRET	Hck Nef HTS
CC1CCN(C(=O)c2ccccc2NS(=O)(=O)c2ccccc2)CC1	2.7	x	-3.2	x	x
CC(C)COc1ccc(/C=C2/Sc3ccccc3C2=O)cc1	43.1*	-12.5	0.2	-33.8	-0.4
CCCc1cc(C(=O)Cc2nc3ccccc3s2)c(O)cc1O	111.6*	x	-1.2	-21.1	9.9
CC1(C(=O)NCc2ccc(Cl)cc2)CCN1C(=O)c1cccc(F)c1 (centres undefined)	x	x	-3.6	x	x
COC(CNC(=O)c1ccc2nc(-c3ccccc3)c(-c3ccccc3)nc2c1)OC	-1.9	-2.1	-4.4	-5.8	9.0
COC(=O)[C@]12CCCCC=C1N(Cc1ccco1)C(=O)[C@H](CC(=O)NCc1cccc3ccccc13)C2	x	x	-5.1	x	x
COc1ccc(CCNC2CC(=O)N(CCc3ccccc3)C2=O)cc1OC (centres undefined)	u	0.6	-4.7	-2.5	-0.6
Cc1c(O)ccc2c3c(c(=O)oc12)CCCC3	x	75.4*	-4.9	90.4*	45.8
O=C(Nc1ccc(-c2ccco2)cc1)C1CCCN(Cc2ccco2)C1 (centres undefined)	x	x	37.2*	x	x
COC(=O)CN1C(=O)[C@H]2[C@@H](c3ccc(C)o3)N3C(=O)CN(CC4CC4)C(=O)[C@@]3(C)[C@H]2C1=O	-0.4	x	-9.8	x	x
CC1CN(S(=O)(=O)c2cccc(C(=O)OC(C)C(=O)NC3CCCCC3C)c2)CC(C)O1 (centres undefined)	2.3	x	-5.7	x	x
O=C(Cc1ccccc1)N/N=C/c1cc(Br)cc(Cl)c1O	18.1*	28.3	-5.1	91.8*	4.8
CCCCCCCCOc1ccc(C2OC34CCCCC3C(C#N)(C#N)C2(C#N)C(=N)O4)cc1 (centres undefined)	43.6*	25.0	x	55.7*	4.3
N=c1oc2c3c4c(cc2cc1C(=O)Nc1ccccc1)CCCN4CCC3	133.4*	32.4	x	60.9*	0.8
COc1cccc(-c2nc(-c3ccc4c(c3)-c3ccccc3S4(=O)=O)c(-c3ccccc3)[nH]2)c1OC	15.5*	-11.3	-6.0	x	-9.6
O=c1cc2oc3cc(O)c(O)cc3c(-c3ccccc3[N+](=O)[O-])c-2cc1O	17.5*	x	-5.7	x	x
CCN(CC(=O)Nc1ccc(NC(C)=O)cc1)C(=O)c1cccc(N2C(=O)c3ccccc3C2=O)c1	x	x	-5.9	x	x
Cc1ccc2sc3ccc(NC(=O)c4ccccc4Cl)cc3c(=O)c2c1	113.6*	34.9	-4.0	101.3*	8.2
O=c1oc2c(CN3CCCCC3)c(O)ccc2cc1-c1nc2ccccc2[nH]1	x	17.9	34.7*	57.4*	x
N=c1oc2cc(O)ccc2cc1C(=O)Nc1ccc(Cl)cc1	170.4*	x	112.5*	x	x
O=c1cc(O)c2ccc(O)cc2o1	-0.4	-1.1	x	-4.4	6.4
Cc1ccc(S[C@@H](CCN2CC[C@H](O)CCC2=O)c2ccccc2)cc1	-0.3	x	33.2*	x	x
NC(=O)c1cc([N+](=O)[O-])ccc1NCc1cccnc1	3.2	-1.9	41.9*	-3.2	25.4
CN(C(=O)c1ccccc1[N+](=O)[O-])c1ccccc1C(=O)NCc1ccccc1	2.6	x	x	x	x
CN1/C(=C\C(=O)Nc2ccc(F)cc2)C(C)(C)c2ccccc21	-0.1	-1.6	-6.4	-5.5	-0.4
